From ChEMBL document CHEMBL1128262, “New steroidal antiinflammatory antedrugs: steroidal [16 alpha,17 alpha-d]-3'-carbethoxyisoxazolines” (1995) come the findings set out here.

The test system of assay [1] is Rattus norvegicus. The assay is described as follows: The %inhibition of compound for croton oil -induced ear edema was measured in rats at 0.01 mg/ear. In kind it is functional. The essentials:
(§1)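 Male Sprague-Dawley rats; initial ear thickness measured with spring-loaded micrometer. Single topical dose of steroid in 25 µL acetone/DMSO applied to ear surfaces, then 5% croton oil 30 min later. Ear thickness remeasured 5 h later at peak inflammation. % inhibition computed against vehicle-treated controls; five animals per group.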

Assay [2] concerns Rattus norvegicus. The assay is described as follows: The %inhibition of compound for croton oil -induced ear edema was measured in rats at 0.1 mg/ear. In kind it is functional. The essentials: as §1
The subject of assay [3] is Rattus norvegicus. As to the kind of experiment: The %inhibition of compound for croton oil -induced ear edema was measured in rats at 0.03 mg/ear. In kind it is functional. In outline: as §1
The subject of assay [4] is Rattus norvegicus. The assay is described as follows: The thymus weight change of rats after administration of the compound. In kind it is functional. In outline: (§2)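 Male Sprague-Dawley rats given 5-day once-daily topical steroid to right ears in acetone/DMSO, with croton oil to both ears. Afterward, body weight change, thymus weight change and plasma corticosterone (ng/mL) were recorded against controls. Five or six samples per group, mean ± SEM; ANOVA with Bonferroni post hoc test.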

Assay [5] deals with Rattus norvegicus. As to the kind of experiment: The antiinflammatory activity was evaluated as %inhibition of croton oil induced ear edema in the right ear of rat at the dose of 101(nmol/ear). In kind it is functional. In outline:
(§3)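 Male Sprague-Dawley rats. Right ears dosed topically (acetone/DMSO vehicle, 25 µL) once daily for 5 days, with 5% croton oil applied 30 min after each dose. Left ears received vehicle plus croton oil to reflect systemic effect. Micrometer ear thickness read 5 h after croton oil. % inhibition computed against controls; ANOVA with Bonferroni test.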

Assay [6] deals with Rattus norvegicus. As to the kind of experiment: The body weight change of rats after administration of the compound. In kind it is functional. In outline: as §2
Assay [7] has as its system Rattus norvegicus. As to the kind of experiment: The plasma corticosterone (ng/ml) concentration was measured in rats after compound administration. In kind it is functional, organism-based. The essentials: as §2
Assay [8] deals with Rattus norvegicus. The assay is described as follows: The antiinflammatory activity was evaluated as %inhibition of croton oil induced ear edema in the left ear of rat at the dose of 101(nmol/ear). In kind it is functional. The essentials: as §3
The test system of assay [9] is Rattus norvegicus. The assay is described as follows: The antiinflammatory activity was evaluated as %inhibition of croton oil induced ear edema in the left ear of rat At the dose of 135(nmol/ear). In kind it is functional. The essentials: as §3
The test system of assay [10] is Rattus norvegicus. The assay is described as follows: The antiinflammatory activity was evaluated as %inhibition of croton oil induced ear edema in the right ear of rat At the dose of 135(nmol/ear). In kind it is functional. In outline:
as §3

The subject of assay [11] is Rattus norvegicus. The assay is described as follows: The antiinflammatory activity was evaluated as %inhibition of croton oil induced ear edema in the left ear of rat. In kind it is functional. In outline: as §3
For assay [12], the system named is Rattus norvegicus. The assay is described as follows: The antiinflammatory activity was evaluated as %inhibition of croton oil induced ear edema in the right ear of rat. In kind it is functional. In outline:
as §3

Turning to `CCOC(=O)C1=NO[C@]2(C(=O)COC(C)=O)[C@H]1CC1C3CCC4=CC(=O)C=C[C@]4(C)[C@H]3[C@@H](O)C[C@@]12C` (stereo partly specified), the Inhibition with Rattus norvegicus [1] was 14.9%; in the assay on Rattus norvegicus [2], 35.7%; in the assay on Rattus norvegicus [3] it was 21.4%.

As for `CCOC(=O)C1=NO[C@]2(C(=O)COC(C)=O)[C@H]1CC1C3CCC4=CC(=O)C=C[C@]4(C)[C@@]3(F)[C@@H](O)C[C@@]12C` (stereo partly specified), the Thymus weight with Rattus norvegicus [4] amounted to 625 mg. Further, the Inhibition with Rattus norvegicus [5] worked out at 51.2%; in the assay with Rattus norvegicus [8] it was 8.9%. The compound also displayed a Body weight change with Rattus norvegicus [6] of 38 g. In the assay on Rattus norvegicus [7], the Plasma corticosterone was 134 ng/mL.

For the compound `CCOC(=O)C1=NO[C@]2(C(=O)CO)[C@H]1CC1C3CCC4=CC(=O)C=C[C@]4(C)[C@@]3(F)[C@@H](O)C[C@@]12C` (stereo partly specified), the Thymus weight with Rattus norvegicus [4] worked out at 562 mg. The Inhibition in the assay with Rattus norvegicus [9] was found to be 24.4%; in the assay with Rattus norvegicus [10], 56.9%. In the assay with Rattus norvegicus [6], the Body weight change worked out at 36 g. The Plasma corticosterone in the assay on Rattus norvegicus [7] stood at 48.6 ng/mL.

As for `CCOC(=O)C1=NO[C@]2(C(=O)CO)[C@H]1CC1C3CCC4=CC(=O)C=C[C@]4(C)[C@H]3[C@@H](O)C[C@@]12C` (stereo partly specified), the Inhibition with Rattus norvegicus [1] was determined as 31.3%; in the assay on Rattus norvegicus [2] it was 44%; in the assay on Rattus norvegicus [3], 44%.

In the case of `C[C@]12C=CC(=O)C=C1CC[C@@H]1[C@@H]2[C@@H](O)C[C@@]2(C)[C@H]1CC[C@]2(O)C(=O)CO` [PREDNISOLONE], in the assay with Rattus norvegicus [4], the Thymus weight was 369 mg. Further, the results for the Inhibition with Rattus norvegicus [11] and in the assay with Rattus norvegicus [12] were 49.6% and 66.7%, respectively. In the assay on Rattus norvegicus [6], this compound registered a Body weight change of 22.8 g. Moreover, the Plasma corticosterone in the assay with Rattus norvegicus [7] came to 31.8 ng/mL.
